Published values from different studies.
Lines come from different studies, so protocols differ.
Target: Non-receptor tyrosine-protein kinase TNK1 (TNK1, Homo sapiens, UniProt Q13470)
Sequence (Q13470 1-666, as in one of the studies): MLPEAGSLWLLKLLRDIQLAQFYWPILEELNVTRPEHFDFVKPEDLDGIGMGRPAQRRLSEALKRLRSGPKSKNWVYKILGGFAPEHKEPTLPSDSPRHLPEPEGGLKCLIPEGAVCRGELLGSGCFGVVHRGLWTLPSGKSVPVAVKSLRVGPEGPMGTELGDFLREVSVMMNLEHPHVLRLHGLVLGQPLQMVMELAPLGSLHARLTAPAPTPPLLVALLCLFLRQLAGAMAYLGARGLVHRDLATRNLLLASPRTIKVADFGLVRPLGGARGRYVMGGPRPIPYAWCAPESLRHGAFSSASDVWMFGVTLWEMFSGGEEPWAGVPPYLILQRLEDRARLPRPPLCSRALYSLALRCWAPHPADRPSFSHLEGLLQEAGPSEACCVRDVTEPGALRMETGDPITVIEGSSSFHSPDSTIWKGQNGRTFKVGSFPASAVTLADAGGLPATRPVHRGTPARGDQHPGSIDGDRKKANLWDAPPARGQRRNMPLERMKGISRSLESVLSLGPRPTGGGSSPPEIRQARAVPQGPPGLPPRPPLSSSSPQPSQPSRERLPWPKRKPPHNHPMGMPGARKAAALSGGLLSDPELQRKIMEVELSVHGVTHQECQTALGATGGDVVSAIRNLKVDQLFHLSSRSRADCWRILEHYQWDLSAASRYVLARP

CC/C(=N\NC(=O)NCc1cccc(O)c1)c1ccc(O)c(C)c1O
inhibition (enzyme activity; inhibitor; 0.1 µM): -1.1%

CCOC(=O)c1cc2cc(-c3cc(C(=O)NCc4ccc(C(=O)O)cc4)nn3C)ccc2[nH]1
remaining binding (cell-free assay; competition with immobilised ligand; 0.1 µM): 88%

c1nc2c(Nc3ccc4c(c3)OCCO4)nc(Nc3ccc4c(c3)OCCO4)nc2[nH]1
activity vs control (enzyme activity; inhibitor; 10 µM): 14%

CC(C)(O)[C@H]1CC[C@H](Nc2ccc3ncc(-c4cccc(C(F)(F)F)c4)n3n2)CC1
remaining activity (enzyme activity; inhibitor; 1 µM): 52.4%

Nc1ncnc2occ(-c3ccc(NC(=O)Nc4cc(C(F)(F)F)ccc4F)cc3)c12
remaining signal (cell-free assay; inhibitor; 20 µM): 6.8%

CC(=O)N1CCC(c2ccc(C(=O)NC(=N)N)cc2C(F)(F)F)CC1
remaining binding (cell-free assay; competition with immobilised ligand; 1 µM): 89%

Cc1sc(C(=O)NC2COC2)cc1-n1cc(NC(=O)Nc2c(F)cccc2Cl)cn1
remaining activity (enzyme activity; inhibitor; 10 µM): 105%

CC(C)(C)c1nc2c(s1)c1nc(N)ncc1c1ccc(NS(=O)(=O)c3c(F)cccc3F)c(F)c12
remaining activity (enzyme activity; inhibitor; radiometric; 1 µM): 82%

O=C(Nc1cnn(-c2csc(C(=O)NC3COC3)c2)c1)Nc1ccccc1Cl
remaining activity (enzyme activity; inhibitor; 5 µM): 100%

Cc1ccc(C(=O)Nc2ccc(CN3CCN(C)CC3)c(C(F)(F)F)c2)cc1C#Cc1cnc2cccnn12
remaining activity (enzyme activity; inhibitor; 23.5 nM): 13%
